Assay results reported in ChEMBL document CHEMBL3259715, “Shuttle-cargo fusion molecules of transport peptides and the hD2/3 receptor antagonist fallypride: a feasible approach to preserve ligand-receptor binding?” (J Med Chem, 2014).

Experiments:
[1] = Cytotoxicity against hCMEC/D3 cells at 0.1 to 50 uM after 4 hrs by Alamar Blue assay; type: cell-based; settings: human, hcmec/d3, 4 h
Method in brief: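 Cytotoxicity was tested by AlamarBlue on hCMEC/D3 cells, the same cells used for the calcein assay. The read-out is the fall in metabolic activity, seen as reduced redox potential of viable cells.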

D(2) dopamine receptor = D(2) dopamine receptor (Homo sapiens, UniProt P14416); assay: Displacement of [3H]spiperone from human D2 receptor transfected in HEK cells; type: cell-based, HEK293
[2] = Activity at P-gp in hCMEC/D3 cells at 0.1 to 50 uM after 15 mins by calcein-AM assay; type: ADME, cell-based; settings: human, cmec/d3, 0.25 h

D(2) dopamine receptor, sequence (P14416 whole entry): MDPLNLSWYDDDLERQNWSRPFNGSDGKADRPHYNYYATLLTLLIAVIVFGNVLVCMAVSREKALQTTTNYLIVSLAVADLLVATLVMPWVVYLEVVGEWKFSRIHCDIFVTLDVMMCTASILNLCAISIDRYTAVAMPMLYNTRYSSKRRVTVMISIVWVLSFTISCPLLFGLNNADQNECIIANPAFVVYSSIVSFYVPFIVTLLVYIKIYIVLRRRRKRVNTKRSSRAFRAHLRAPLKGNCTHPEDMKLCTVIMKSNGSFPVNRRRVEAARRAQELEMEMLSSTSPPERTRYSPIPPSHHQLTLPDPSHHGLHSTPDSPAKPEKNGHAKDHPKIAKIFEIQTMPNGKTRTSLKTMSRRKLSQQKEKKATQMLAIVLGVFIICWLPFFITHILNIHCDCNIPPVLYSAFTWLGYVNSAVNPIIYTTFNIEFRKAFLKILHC

| SMILES | Activity [1] | Ki (D(2) dopamine receptor) | Activity [2] |
| --- | --- | --- | --- |
| C=CCN1CCC[C@H]1CNC(=O)c1cc(CCCSC2CC(=O)N(CCCCCC(=O)N[C@H](C(=O)N[C@@H](Cc3ccccc3)C(=O)N[C@@H](Cc3ccccc3)C(=O)N[C@@H](Cc3ccc(O)cc3)C(=O)NCC(=O)NCC(=O)N[C@@H](CO)C(=O)N[C@@H](CCCNC(=N)N)C(=O)NCC(=O)N[C@@H](CCCCNC(=O)CN3CCN(CC(=O)O)CCN(CC(=O)O)CCN(CC(=O)O)CC3)C(=O)N[C@@H](CCCNC(=N)N)C(=O)N[C@@H](CC(N)=O)C(=O)N[C@@H](CC(N)=O)C(=O)N[C@@H](Cc3ccccc3)C(=O)N[C@@H](CCCCN)C(=O)N[C@H](C(=O)N[C@@H](CCC(=O)O)C(=O)N[C@@H](CCC(=O)O)C(=O)N[C@@H](Cc3ccc(O)cc3)C(=O)O)[C@@H](C)O)[C@@H](C)O)C2=O)cc(OC)c1OC (stereo not given in full) | Non-toxic | 8.01 nM | Not Active |
| C=CCN1CCC[C@H]1CNC(=O)c1cc(CCCSC2CC(=O)N(CCCCCC(=O)NCCOCCOCCOCCOCCC(=O)N[C@@H](Cc3cnc[nH]3)C(=O)N[C@@H](C)C(=O)N[C@H](C(=O)N[C@@H](Cc3ccc(O)cc3)C(=O)N3CCC[C@H]3C(=O)N[C@@H](CCCNC(=N)N)C(=O)N[C@@H](Cc3cnc[nH]3)C(=O)O)[C@@H](C)CC)C2=O)cc(OC)c1OC (stereo not given in full) | Non-toxic | 1.47 nM | Not Active |
| C=CCN1CCC[C@H]1CNC(=O)c1cc(CCCSC2CC(=O)N(CCCCCC(=O)NCCOCCOCCOCCOCCC(=O)N[C@@H](CCCCNC(=O)O/N=C/c3ccc([Si](F)(C(C)(C)C)C(C)(C)C)cc3)C(=O)N[C@@H](Cc3cnc[nH]3)C(=O)N[C@@H](C)C(=O)N[C@H](C(=O)N[C@@H](Cc3ccc(O)cc3)C(=O)N3CCC[C@H]3C(=O)N[C@@H](CCCNC(=N)N)C(=O)N[C@@H](Cc3cnc[nH]3)C(=O)O)[C@@H](C)CC)C2=O)cc(OC)c1OC (stereo not given in full) | Non-toxic | 5.98 nM | Not Active |
| C=CCN1CCC[C@H]1CNC(=O)c1cc(CCCSC2CC(=O)N(CCCCCC(=O)NCCOCCOCCOCCOCCC(=O)N[C@@H](CCCCNC(=O)CN3CCN(CC(=O)O)CCN(CC(=O)O)CCN(CC(=O)O)CC3)C(=O)N[C@@H](Cc3cnc[nH]3)C(=O)N[C@@H](C)C(=O)N[C@H](C(=O)N[C@@H](Cc3ccc(O)cc3)C(=O)N3CCC[C@H]3C(=O)N[C@@H](CCCNC(=N)N)C(=O)N[C@@H](Cc3cnc[nH]3)C(=O)O)[C@@H](C)CC)C2=O)cc(OC)c1OC (stereo not given in full) | Non-toxic | 52 nM | Not Active |
| CC[C@H](C)[C@H](NC(=O)[C@H](C)NC(=O)[C@@H](N)Cc1cnc[nH]1)C(=O)N[C@@H](Cc1ccc(O)cc1)C(=O)N1CCC[C@H]1C(=O)N[C@@H](CCCNC(=N)N)C(=O)N[C@@H](Cc1cnc[nH]1)C(=O)O | Non-toxic | > 1000 nM | Not Active |
